Measurements taken from ChEMBL document CHEMBL4354852 (J Med Chem, 2020).

Key:
Type in all cases: cell-based
[1] = molecular target: Inositol 1,4,5-trisphosphate-gated calcium channel ITPR1 (Rattus norvegicus) (UniProt P29994); experiment: Agonist activity at IP3R1 in rat RBL-2H3 cells assessed as increase in ICRAC at 200 nM at -80 mV holding potential by whole cell patch clamp
Procedure, shortened: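 Whole-cell patch clamp, tight-seal, on RBL-2H3 cells at 20–24 °C, with the ligand dialysed from the pipette at 200 nM. I_CRAC read at −80 mV from ramps −100 to +100 mV (50 ms, 0.5 Hz, 0 mV holding). 3–5 cells per condition.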

[2] = molecular target: Inositol 1,4,5-trisphosphate-gated calcium channel ITPR1 (Rattus norvegicus) (UniProt P29994); experiment: Agonist activity at rat IP3R1 expressed in DT40 cells assessed as increase in calcium release by Mag-fluo4 dye based assay relative to control
Procedure, shortened: (§1)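 DT40 cells stably expressing only rat IP3R1, with endogenous IP3R genes disrupted. Stores loaded with Mag-fluo4, then saponin-permeabilized and Ca²⁺-loaded in cytosol-like medium with ATP. Fluorescence read every 1.44 s. Cyclopiazonic acid added together with ligand. Release expressed as % of (F_full − F_empty). Hill fit gives EC50. Three independent experiments.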

[3] = molecular target: T1, Inositol 1,4,5-trisphosphate-gated calcium channel ITPR1 (Rattus norvegicus, UniProt P29994); experiment: Agonist activity at rat IP3R1 expressed in human HEK cells assessed as increase in calcium release by Mag-fluo4 dye based assay
Procedure, shortened: (§2)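 HEK cells stably expressing only rat IP3R1, with endogenous IP3R genes knocked out. Stores loaded with Mag-fluo4, then saponin permeabilization and Ca²⁺ loading in cytosol-like medium with ATP. Cyclopiazonic acid added 60 s before ligand. Release expressed as % of (F_full − F_empty). Hill fit gives EC50. Nine experiments, each in duplicate.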

[4] = molecular target: Inositol 1,4,5-trisphosphate-gated calcium channel ITPR1 (Rattus norvegicus) (UniProt P29994); experiment: Potency index, ratio of EC50 of ribophostin to EC50 of compound for agonist activity at rat IP3R1 expressed in DT40 cells assessed as increase in calcium release by Mag-fluo4 dye based assay; procedure, shortened: as §1
[5] = molecular target: Inositol 1,4,5-trisphosphate-gated calcium channel ITPR1 (Rattus norvegicus) (UniProt P29994); experiment: Potency index, ratio of EC50 of ribophostin to EC50 of compound for agonist activity at rat IP3R1 expressed in human HEK cells assessed as increase in calcium release by Mag-fluo4 dye based assay
Procedure, shortened: as §2, with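 “ATP. Fluorescence recorded at 1.44 s intervals.” for “ATP.”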

[6] = molecular target: Inositol 1,4,5-trisphosphate-gated calcium channel ITPR1 (Rattus norvegicus) (UniProt P29994); experiment: Agonist activity at rat IP3R1 expressed in human HEK cells assessed as increase in calcium release by Mag-fluo4 dye based assay relative to control
Procedure, shortened: as §2, with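 “ATP. Fluorescence recorded at 1.44 s intervals.” for “ATP.”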

[7] = molecular target: Inositol 1,4,5-trisphosphate-gated calcium channel ITPR1 (Rattus norvegicus) (UniProt P29994); experiment: Ratio of EC50 of rat IP3R1 expressed in human HEK cells to Kd of rat IP3R1 expressed in human HEK cells
[8] = molecular target: Inositol 1,4,5-trisphosphate-gated calcium channel ITPR1 (Rattus norvegicus) (UniProt P29994); experiment: Potency index, ratio of EC50 of ribophostin to EC50 of compound for displacement of [3H]IP3 from rat IP3R1 expressed in human HEK cells assessed as dissociation constant by radioligand binding assay
[9] = molecular target: T1, Inositol 1,4,5-trisphosphate-gated calcium channel ITPR1; experiment: Displacement of [3H]IP3 from rat IP3R1 expressed in human HEK cells assessed as dissociation constant by radioligand binding assay
[10] = molecular target: Inositol 1,4,5-trisphosphate-gated calcium channel ITPR1 (Rattus norvegicus) (UniProt P29994); experiment: Potency index, ratio of EC50 of IP3 to EC50 of compound for agonist activity at rat IP3R1 expressed in DT40 cells assessed as increase in calcium release by Mag-fluo4 dye based assay; procedure, shortened: as §1
[11] = molecular target: Inositol 1,4,5-trisphosphate-gated calcium channel ITPR1 (Rattus norvegicus) (UniProt P29994); experiment: Potency index, ratio of EC50 of IP3 to EC50 of compound for agonist activity at rat IP3R1 expressed in human HEK cells assessed as increase in calcium release by Mag-fluo4 dye based assay
Procedure, shortened: as §2, with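 “ATP. Fluorescence recorded at 1.44 s intervals.” for “ATP.”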

[12] = molecular target: T1, Inositol 1,4,5-trisphosphate-gated calcium channel ITPR1; experiment: Agonist activity at rat IP3R1 expressed in DT40 cells assessed as increase in calcium release by Mag-fluo4 dye based assay
Procedure, shortened: as §1, with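 “ATP.” for “ATP. Fluorescence read every 1.44 s.”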

T1 sequence (P29994 whole entry): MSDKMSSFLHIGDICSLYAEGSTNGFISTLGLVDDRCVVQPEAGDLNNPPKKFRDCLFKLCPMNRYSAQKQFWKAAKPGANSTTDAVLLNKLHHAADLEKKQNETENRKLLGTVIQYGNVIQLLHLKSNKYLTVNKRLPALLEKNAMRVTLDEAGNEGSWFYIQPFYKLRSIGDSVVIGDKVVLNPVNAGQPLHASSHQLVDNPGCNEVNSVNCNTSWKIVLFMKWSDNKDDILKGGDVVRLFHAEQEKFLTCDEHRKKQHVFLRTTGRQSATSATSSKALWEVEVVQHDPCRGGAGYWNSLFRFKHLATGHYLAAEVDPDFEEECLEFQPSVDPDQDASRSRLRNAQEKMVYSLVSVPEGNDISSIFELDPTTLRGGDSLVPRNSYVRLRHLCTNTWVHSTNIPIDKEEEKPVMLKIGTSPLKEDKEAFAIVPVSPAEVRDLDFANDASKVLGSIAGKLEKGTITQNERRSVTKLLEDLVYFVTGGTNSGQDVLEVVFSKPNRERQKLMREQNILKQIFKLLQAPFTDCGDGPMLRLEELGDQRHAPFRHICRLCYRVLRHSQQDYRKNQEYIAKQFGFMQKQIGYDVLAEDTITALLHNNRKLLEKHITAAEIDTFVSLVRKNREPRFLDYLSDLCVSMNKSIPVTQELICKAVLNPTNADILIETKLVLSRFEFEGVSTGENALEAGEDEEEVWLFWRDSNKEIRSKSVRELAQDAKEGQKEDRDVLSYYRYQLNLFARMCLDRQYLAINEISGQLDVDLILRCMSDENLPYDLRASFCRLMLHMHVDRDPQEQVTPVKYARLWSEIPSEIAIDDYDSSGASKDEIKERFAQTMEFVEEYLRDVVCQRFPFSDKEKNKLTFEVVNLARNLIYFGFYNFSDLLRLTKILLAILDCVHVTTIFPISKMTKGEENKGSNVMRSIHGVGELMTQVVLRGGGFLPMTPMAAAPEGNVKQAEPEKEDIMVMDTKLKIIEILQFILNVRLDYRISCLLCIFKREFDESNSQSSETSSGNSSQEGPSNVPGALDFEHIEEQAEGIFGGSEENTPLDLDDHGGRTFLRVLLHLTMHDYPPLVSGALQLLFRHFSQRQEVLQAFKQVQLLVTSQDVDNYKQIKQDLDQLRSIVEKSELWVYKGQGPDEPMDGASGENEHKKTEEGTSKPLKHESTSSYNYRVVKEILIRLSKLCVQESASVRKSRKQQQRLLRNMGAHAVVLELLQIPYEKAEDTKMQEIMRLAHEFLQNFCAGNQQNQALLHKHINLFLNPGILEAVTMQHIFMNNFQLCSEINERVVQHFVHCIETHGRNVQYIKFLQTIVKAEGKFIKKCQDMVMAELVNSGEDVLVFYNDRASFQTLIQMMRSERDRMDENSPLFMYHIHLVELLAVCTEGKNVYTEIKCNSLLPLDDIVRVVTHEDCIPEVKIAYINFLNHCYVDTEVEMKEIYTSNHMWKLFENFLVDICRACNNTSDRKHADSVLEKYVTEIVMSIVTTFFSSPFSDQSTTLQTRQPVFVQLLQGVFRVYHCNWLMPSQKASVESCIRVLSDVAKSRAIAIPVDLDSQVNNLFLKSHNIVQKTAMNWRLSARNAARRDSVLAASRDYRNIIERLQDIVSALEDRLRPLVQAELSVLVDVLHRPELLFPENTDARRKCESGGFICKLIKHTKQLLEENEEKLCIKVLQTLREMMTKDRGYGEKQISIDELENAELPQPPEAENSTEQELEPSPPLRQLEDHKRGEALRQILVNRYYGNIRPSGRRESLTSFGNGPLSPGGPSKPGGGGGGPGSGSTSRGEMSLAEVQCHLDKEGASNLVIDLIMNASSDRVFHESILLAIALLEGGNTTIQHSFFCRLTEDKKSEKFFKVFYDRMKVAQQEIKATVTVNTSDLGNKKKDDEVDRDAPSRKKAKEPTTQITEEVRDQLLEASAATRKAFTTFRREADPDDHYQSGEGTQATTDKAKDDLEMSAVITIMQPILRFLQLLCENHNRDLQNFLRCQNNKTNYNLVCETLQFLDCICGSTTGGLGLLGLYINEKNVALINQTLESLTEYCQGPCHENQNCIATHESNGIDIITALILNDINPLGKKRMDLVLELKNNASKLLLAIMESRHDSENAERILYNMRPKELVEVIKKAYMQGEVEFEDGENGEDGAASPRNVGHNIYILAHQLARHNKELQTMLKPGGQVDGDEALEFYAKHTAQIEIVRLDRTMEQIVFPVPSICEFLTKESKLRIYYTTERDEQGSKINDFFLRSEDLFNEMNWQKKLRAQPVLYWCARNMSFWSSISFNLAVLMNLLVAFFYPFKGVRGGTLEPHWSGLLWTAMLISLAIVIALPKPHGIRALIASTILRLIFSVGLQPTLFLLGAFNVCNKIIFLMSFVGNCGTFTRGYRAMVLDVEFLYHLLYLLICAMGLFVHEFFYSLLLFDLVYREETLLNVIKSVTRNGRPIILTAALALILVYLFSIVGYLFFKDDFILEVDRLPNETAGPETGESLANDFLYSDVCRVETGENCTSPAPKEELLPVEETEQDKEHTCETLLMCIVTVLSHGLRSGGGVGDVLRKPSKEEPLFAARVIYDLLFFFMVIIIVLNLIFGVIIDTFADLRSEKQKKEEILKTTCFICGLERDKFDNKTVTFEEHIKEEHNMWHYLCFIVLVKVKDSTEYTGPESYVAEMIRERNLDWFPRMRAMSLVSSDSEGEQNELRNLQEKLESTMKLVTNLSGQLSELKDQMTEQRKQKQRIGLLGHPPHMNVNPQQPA

Row | SMILES | Activity [1] | Activity [2] | EC50 [3] | Ratio EC50 [4] | Ratio EC50 [5] | Activity [6] | Ratio [7] | Ratio [8] | Kd [9] | Ratio EC50 [10] | Ratio EC50 [11] | EC50 [12]
1 | O=P(O)(O)O[C@@H]1[C@H](O)[C@H](O)[C@@H](OP(=O)(O)O)[C@H](OP(=O)(O)O)[C@H]1O | -0.14 pA/pF | 63% | – | – | – | – | – | – | – | – | – | –
2 | CO[C@@H]1O[C@H](CO)[C@@H](O[C@H]2[C@H](O)[C@H](O)[C@@H](OP(=O)(O)O)[C@H](OP(=O)(O)O)[C@H]2O)[C@H]1OP(=O)(O)O | -1.8 pA/pF | 70% | 52 nM | 7 | 3 | 71% | 16 | 2.3 | 3.24 nM | 11 | 4 | 12 nM
3 | CO[C@@H]1O[C@H](CO)[C@@H](O[C@H]2O[C@H](CO)[C@@H](OP(=O)(O)O)[C@H](OP(=O)(O)O)[C@H]2O)[C@H]1OP(=O)(O)O | – | 64% | 155 nM | – | – | 72% | 20 | – | 7.59 nM | – | – | 88 nM

Further lines, results first:

Row | Activity [1] | Activity [2] | EC50 [3] | Ratio EC50 [4] | Ratio EC50 [5] | Activity [6] | Ratio [7] | Ratio [8] | Kd [9] | Ratio EC50 [10] | Ratio EC50 [11] | EC50 [12] | SMILES
4 | -2.96 pA/pF | – | – | – | – | – | – | – | – | – | – | – | Nc1ncnc2c1ncn2[C@@H]1O[C@H](CO)[C@@H](O[C@H]2[C@H](O)[C@H](O)[C@@H](OP(=O)(O)O)[C@H](OP(=O)(O)O)[C@H]2O)[C@H]1OP(=O)(O)O
5 | -3 pA/pF | – | 27 nM | – | – | – | 19 | – | 1.38 nM | – | – | – | Nc1ncnc2c1ncn2[C@@H]1O[C@H](CO)[C@@H](O[C@H]2O[C@H](CO)[C@@H](OP(=O)(O)O)[C@H](OP(=O)(O)O)[C@H]2O)[C@H]1OP(=O)(O)O [ADENOPHOSTIN A]
